# Measurements pooled from the literature.
# Each line is one published result; the experiments were not run side by side.
# Matrix: plasma
SMILES,system,conditions,half-life
Cc1ncc(C)n2nc(/C=C/c3nc(N4CCCC4)cc(N4CCOCC4)n3)nc12,male Sprague-Dawley rat,"intravenous, 0.1 mg/kg",4.6 h
CC(=O)N[C@@H](C)C(=O)N[C@H]1CSSC[C@@H](C(=O)O)NC(=O)[C@H](Cc2ccccc2)NC(=O)[C@@H]2CCCN2C(=O)[C@H](Cc2c[nH]c3ccccc23)NC(=O)[C@H](CC(C)C)NC(=O)[C@H](CC(C)C)NC(=O)[C@H](CC(=O)O)NC(=O)[C@H](Cc2ccccc2)NC(=O)[C@H](Cc2c[nH]cn2)NC(=O)[C@H]([C@@H](C)O)NC(=O)[C@H](Cc2ccccc2)NC1=O,male Sprague-Dawley rat,intravenous,0.0303 h
CCCC[C@@H]1NC(=O)[C@H](Cc2ccc(O)cc2)NC(=O)[C@@H]2CCCN2C(=O)[C@H](CC(=O)O)NC(=O)[C@H](C)NC(=O)[C@H](Cc2ccccc2)NC(=O)[C@@H]2CSCCC(=O)N3CN(CN(C3)C(=O)CCSC[C@H](NC(C)=O)C(=O)N[C@@H](CC(C)(C)C)C(=O)N3CCC[C@H]3C(=O)N[C@@H](CCC(=O)O)C(=O)N[C@H](CCCCNC(=O)CCc3cn(CCOCCOCCOCCN(CCOCCOCCOCCC(=O)N[C@H]4CSCCC(=O)N5CN6CN(C5)C(=O)CCSC[C@H](NC(=O)[C@@H](CC(=O)O)NC(=O)[C@H](Cc5cccc7ccccc57)NC(=O)[C@@H]5CCCN5C4=O)C(=O)N[C@@H](CCSC)C(=O)N[C@@H](CCCCNC(=N)N)C(=O)N[C@@H](CC(=O)O)C(=O)N[C@@H](Cc4c[nH]c5ccccc45)C(=O)N[C@@H](CO)C(=O)N[C@@H]([C@@H](C)O)C(=O)N4CCC[C@H]4C(=O)N4C[C@H](O)C[C@H]4C(=O)N[C@@H](Cc4c[nH]c5ccccc45)C(=O)N[C@H](C(N)=O)CSCCC6=O)CCOCCOCCOCCn4cc(CCC(=O)NCCCC[C@H]5NC(=O)[C@H](CCC(=O)O)NC(=O)[C@@H]6CCCN6C(=O)[C@H](CC(C)(C)C)NC(=O)[C@@H](NC(C)=O)CSCCC(=O)N6CN7CN(C6)C(=O)CCSC[C@H](NC(=O)[C@H](Cc6ccc(O)cc6)NC(=O)[C@@H]6CCCN6C5=O)C(=O)N[C@@H](Cc5ccccc5)C(=O)N[C@@H](C)C(=O)N[C@@H](CC(=O)O)C(=O)N5CCC[C@H]5C(=O)N[C@@H](Cc5ccc(O)cc5)C(=O)N[C@@H](CCCC)C(=O)N[C@H](C(N)=O)CSCCC7=O)nn4)nn3)C(=O)N3CCC[C@H]3C(=O)N[C@@H](Cc3ccc(O)cc3)C(=O)N2)C(=O)CCSC[C@@H](C(N)=O)NC1=O,rat,"intravenous, 2 mg/kg",3.1 h
COC(=O)C(NC(=O)c1cn(CCCCCF)c2ccccc12)C(C)(C)C (centres unmarked),male Sprague-Dawley rat,"subcutaneous, 100 µg/kg",10.3 h
O=C([O-])C(=O)[O-].[NH-][C@@H]1CCCC[C@H]1[NH-].[Pt+4] (relative stereo),rat,"intravenous, 5 mg/kg",3.1 h
[2H]C([2H])([2H])n1cc2cc(Nc3nc(=O)n(Cc4ncn(C)n4)c(=O)n3Cc3cc(F)c(F)cc3F)c(Cl)cc2n1,male Sprague-Dawley rat,"intravenous, 5 mg/kg",3.68 h
O=C(Nc1cccnn1)N1CCN([C@@H]2CCOc3cc(C(F)(F)F)ccc32)CC1,male Sprague-Dawley rat,"oral, 0.3 mg/kg",3.3 h
CCCC[C@@H]1NC(=O)[C@H](Cc2ccc(O)cc2)NC(=O)[C@@H]2CCCN2C(=O)[C@H](CC(=O)O)NC(=O)[C@H](C)NC(=O)[C@H](Cc2ccccc2)NC(=O)[C@@H]2CSCCC(=O)N3CN(CN(C3)C(=O)CCSC[C@@H](C(=O)N[C@@H](CNC(=O)CCc3cn(CCOCCOCCOCCN(CCOCCOCCOCCC(=O)N[C@H]4CSCCC(=O)N5CN6CN(C5)C(=O)CCSC[C@H](NC(=O)[C@@H](CC(=O)O)NC(=O)[C@H](Cc5cccc7ccccc57)NC(=O)[C@@H]5CCCN5C4=O)C(=O)N[C@@H](CCSC)C(=O)N[C@@H](CCCCNC(=N)N)C(=O)N[C@@H](CC(=O)O)C(=O)N[C@@H](Cc4c[nH]c5ccccc45)C(=O)N[C@@H](CO)C(=O)N[C@@H]([C@@H](C)O)C(=O)N4CCC[C@H]4C(=O)N4C[C@H](O)C[C@H]4C(=O)N[C@@H](Cc4c[nH]c5ccccc45)C(=O)N[C@H](C(N)=O)CSCCC6=O)CCOCCOCCOCCn4cc(CCC(=O)NC[C@H](NC(=O)[C@@H]5CSCCC(=O)N6CN7CN(C6)C(=O)CCSC[C@H](NC(=O)[C@H](Cc6ccc(O)cc6)NC(=O)[C@@H]6CCCN6C(=O)[C@@H](C)NC(=O)[C@H](CCC(=O)O)NC(=O)[C@@H]6CCCN6C(=O)[C@H](CC(C)(C)C)NC(=O)[C@@H](NC(C)=O)CSCCC7=O)C(=O)N[C@@H](Cc6ccccc6)C(=O)N[C@@H](C)C(=O)N[C@@H](CC(=O)O)C(=O)N6CCC[C@H]6C(=O)N[C@@H](Cc6ccc(O)cc6)C(=O)N[C@@H](CCCC)C(=O)N5)C(N)=O)nn4)nn3)C(N)=O)NC1=O)C(=O)CCSC[C@H](NC(C)=O)C(=O)N[C@@H](CC(C)(C)C)C(=O)N1CCC[C@H]1C(=O)N[C@@H](CCC(=O)O)C(=O)N[C@H](C)C(=O)N1CCC[C@H]1C(=O)N[C@@H](Cc1ccc(O)cc1)C(=O)N2,rat,"intravenous, 2 mg/kg",3.6 h
Cl.Cl.O=C(CCN1CCCCC1)c1ccc(-c2ccc(C(=O)CCN3CCCCC3)cc2)cc1,Sprague-Dawley rat,"intravenous, 5 mg/kg",0.08 h
N=c1c2c(-c3ccccc3)c(-c3ccccc3)n(Cc3ccccc3)c2ncn1[C@H]1CC[C@H](O)CC1,male Sprague-Dawley rat,"oral, 2 mg/kg, single dose",8.9 h
Cn1cnc(Cn2c(=O)[nH]/c(=N\c3cc4cn(C)nc4cc3Cl)n(Cc3cc(F)c(F)cc3F)c2=O)n1,male Sprague-Dawley rat,"intravenous, 5 mg/kg",3.29 h
CSCC[C@H](NC(=O)COCCOCCNC(=O)COCCOCCNC(=O)CC[C@H](NC(=O)CCCCCCCCCCCCCCCCC(=O)O)C(=O)O)C(=O)N[C@H]1CSSC[C@@H](C(=O)NCC(=O)N[C@@H](CO)C(=O)NCC(=O)N[C@@H](CO)C(=O)N[C@@H](CC(=O)O)C(=O)N[C@@H](Cc2ccc(O)cc2)C(=O)N[C@@H](CCCCN)C(=O)N[C@@H](CC(=O)O)C(=O)N[C@@H](CC(=O)O)C(=O)N[C@@H](CC(=O)O)C(=O)N[C@@H](CC(=O)O)C(=O)N[C@@H](CCCCN)C(N)=O)NC(=O)[C@H](Cc2ccccc2)NC(=O)[C@@H]2CCCN2C(=O)[C@H](Cc2c[nH]c3ccccc23)NC(=O)[C@H](CC(C)C)NC(=O)[C@H](CCSC)NC(=O)[C@H](Cc2c[nH]cn2)NC(=O)[C@H](Cc2ccccc2)NC(=O)[C@H](Cc2c[nH]cn2)NC(=O)[C@H]([C@@H](C)O)NC(=O)[C@H](Cc2ccccc2)NC1=O,male Sprague-Dawley rat,intravenous,10.7 h
[2H]C([2H])(c1cc(F)c(F)cc1F)n1c(=O)n(Cc2ncn(C)n2)c(=O)[nH]/c1=N\c1cc2cn(C)nc2cc1Cl,male Sprague-Dawley rat,"intravenous, 5 mg/kg",3.37 h
CCCCCn1nc(C(=O)Nc2cccc3ccccc23)c2ccccc21,male Long-Evans rat,"intraperitoneal, 3 mg/kg",5.4 h
